# GSK3 alpha inh – blocks human GSK-3 alpha kinase | inhibition, % at 10 µM | ADP-Glo luminescence, 60 min | AID 2650 | 320,000 compounds, 0.1% hits | P49840;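 active = more than half of replicates show inhibition above 20%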;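 also: GST-tagged GSK-3 alpha with peptide substrate and 25 µM ATP; 0% = DMSO neutral wells and 100% = GW8510 positive control wells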
# Target sequence (P49840 whole entry, looked up): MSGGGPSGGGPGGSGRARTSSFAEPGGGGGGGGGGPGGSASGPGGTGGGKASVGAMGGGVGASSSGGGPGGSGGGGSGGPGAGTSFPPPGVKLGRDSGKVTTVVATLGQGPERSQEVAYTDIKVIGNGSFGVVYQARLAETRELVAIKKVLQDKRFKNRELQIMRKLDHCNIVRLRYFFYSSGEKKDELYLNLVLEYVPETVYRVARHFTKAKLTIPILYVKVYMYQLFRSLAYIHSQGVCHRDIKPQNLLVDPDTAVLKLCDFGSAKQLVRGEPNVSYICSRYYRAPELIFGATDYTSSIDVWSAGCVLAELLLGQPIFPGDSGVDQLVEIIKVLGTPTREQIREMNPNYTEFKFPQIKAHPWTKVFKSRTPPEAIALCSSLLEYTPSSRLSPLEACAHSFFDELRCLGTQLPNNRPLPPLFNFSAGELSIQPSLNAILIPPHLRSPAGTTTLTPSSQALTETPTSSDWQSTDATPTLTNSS
# INS-1E GSIS act – primary screen for activators of insulin secretion dependent on glucose, INS-1E cells, GLuc reporter luminescence | INS-1E GLuc reporter insulin secretion, 2-3 h | activation, % at 16.6 µM | 370,000 compounds, 0.61% hits;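 active = lowest replicate activation of at least 40%, so every replicate reaches that level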;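 also: 0% = median of neutral control wells and 100% = median of IBMX positive control wells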
# CDK5 inh – inhibitors of human CDK5/p35 kinase; Recombinant CDK5/p35, ADP-Glo luminescence, 60 min; 330,000 compounds, 0.01% hits; AID 488839; Q00535+Q15078; inhibition, % at 10 µM;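 active = highest replicate inhibition of at least 50% and at least 75% of replicates reaching 50%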;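 also: plate controls were DMSO neutral control for no effect and GW8510 at 10 µM for full effect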
# GSK3B inh – blocks human GSK3beta kinase activity. activity score (negative = inhibition), % at 10 µM. GST-GSK3beta kinase, ADP-Glo luminescence, 60 min; stronger effect = lower value. 300,000 compounds, 0.038% hits. P49841;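 active = more than half of replicate wells score below -50%, meaning over 50% inhibition versus plate controls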;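 also: 0% = median DMSO wells and -100% = median GW8510 positive control wells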
#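 test system = GST-tagged human GSK3beta kinase, cell-free | reagent = 25 µM ATP with peptide substrate | dosing = one dose of 10 µM per compound | schedule = 60 min reaction, RT | detection = luminescent ADP-Glo measurement of ADP formed | control set = DMSO neutral wells and GW8510 at 20 µM as positive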
# Env fusion inh – HIV envelope-mediated fusion inhibition; inhibition, % at 12.3 µM; HeLa-JRFL Env/CEM21 cell fusion, luciferase; 360,000 compounds, 1.1% hits; AID 651610;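 active = mean replicate inhibition score of at least 50 and every replicate individually at or above 50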;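 also: 0% = plate neutral controls and 100% = maraviroc near 300 nM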
# STK33 inh – inhibitors of human STK33 kinase | inhibition, % at 10 µM | AID 2661 | purified STK33, MBP phosphorylation, ADP-Glo luminescence | 320,000 compounds, 0.073% hits | Q9BYT3;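 active = inhibition at or above 25%, using the most active replicate where run in duplicate; inactive = inhibition below 25%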
# Numbers without * were called inactive; ? = inconclusive; . = no result given; [ ] = remark or other dose. An excerpt weighted towards active compounds, which were near 1.4% of everything screened.
SMILES,GSK3 alpha inh,INS-1E GSIS act,CDK5 inh,GSK3B inh,Env fusion inh,STK33 inh
C[C@H](CO)N1C[C@H](C)[C@H](CN(C)S(=O)(=O)c2ccc(Cl)cc2)Oc2ccc(NC(=O)Nc3ccc4c(c3)OCO4)cc2C1=O,.,-18.3,.,.,110.7*[16.7 µM],.
COc1cc(C(=O)C(=O)c2ccc(O)c(OC)c2)ccc1O,-1.6,42.6*,0.1,3.9,-4.2,0.5
COc1ccc(OCCCC(=O)Nc2ccc(OC)c(S(=O)(=O)N3CCOCC3)c2)cc1,-1.4,-4.0,-0.6,.,0.3,1.0
COc1ccc(NC(=O)C2CCCN2S(=O)(=O)c2ccc3c(c2)CCC(=O)N3)cc1Cl (configuration not stated),-0.4,2.5,3.0,.,84.9*,2.2
CCOC(=O)C1CCN(C(=O)CCc2c(C)nc3cc(-c4ccccc4)nn3c2C)CC1,-1.5,3.6,-1.8,1.1,-0.7,1.2
CNc1cccnc1C=NNC(N)=S,.,2.4,2.1,.,81.4*,.
CCc1nc2c(OCc3ccc(C(F)(F)F)cc3)cccn2c1N(C)C(=O)c1ccc(C)cc1,.,.,.,.,56.7*,.
COc1cc(/C=N/NC(=O)c2sc(N)c(C#N)c2C)cc(Br)c1O,61.8*,.,0.8,-10.6,.,1.4
COc1ccc(NC(=O)N[C@@H]2CC[C@H](CCNC(=O)Cc3ccncc3)O[C@@H]2CO)cc1,.,2.7,.,.,7.2[16.7 µM],.
C[C@H](CO)N1C[C@H](C)[C@H](CN(C)C(=O)NC2CCCCC2)Oc2ccc(NC(=O)CCCCCC(=O)Nc3ccccc3N)cc2C1=O,.,-0.3,.,.,.,.
C[C@@H]1CCCCO[C@H](CN(C)Cc2ccc(C(=O)O)cc2)[C@@H](C)CN([C@H](C)CO)C(=O)c2cc(NS(=O)(=O)c3ccc(Cl)cc3)ccc2O1,.,9.7,.,.,-1.8[16.7 µM],.
O=C(NCCCc1nc2ccccc2[nH]1)c1ccco1,1.7,25.8,-0.2,-0.2,84.1*,-0.1
CC(=O)Nc1sc(C)c(C)c1C(=O)OCC(=O)Nc1cc(S(C)(=O)=O)ccc1Cl,1.5,55.7*,0.2,-0.6,13.2,-0.1
CN1C(=O)c2cc(NC(=O)C3CCOCC3)ccc2OC[C@@H]2O[C@H](CC(=O)O)CC[C@H]21,.,-0.5,.,.,?,.
Cc1nnc(NC(=O)C2CCCCC2)s1,-2.7,.,-15.3,-3.8,65.3*,-0.7
COc1ccc(-c2ccc3n(c2=O)C[C@@H]2[C@@H](CO)[C@H](C(=O)N(C)C)[C@H]3N2Cc2cccnc2)cc1,.,-0.5,.,.,.,.
C[C@@H]1CCCCO[C@@H](CN(C)C(=O)NC2CCCCC2)[C@@H](C)CN([C@@H](C)CO)C(=O)c2cc(NC(=O)Nc3ccccc3)ccc2O1,.,3.2,.,.,-10.5[16.7 µM],.
CS(=O)(=O)c1ccc(C(=O)OCC(=O)NC(=O)C2COc3ccccc3O2)cc1[N+](=O)[O-] (configuration not stated),-2.0,105.8*,-1.2,.,-3.6,0.5
COc1ccccc1CN(C)C[C@@H]1OCc2cn(nn2)CCCC(=O)N([C@H](C)CO)C[C@@H]1C,.,5.3,.,.,10.3[16.7 µM],.
CC(C)CC#Cc1ccc2c(c1)O[C@H](CN(C)Cc1ccccc1)[C@H](C)CN([C@H](C)CO)S2(=O)=O,.,-12.7,.,.,8.4[16.7 µM],.
C[C@@H]1CN([C@@H](C)CO)C(=O)Cc2cc(NS(=O)(=O)c3ccccc3)ccc2O[C@@H]1CN(C)Cc1ccc(Cl)c(Cl)c1,.,-6.5,.,.,12.9[16.7 µM],.
CN(Cc1ccc(F)cc1)C(=O)c1cccc(S(=O)(=O)N2CCN(c3ccccc3)CC2)c1,0.5,-17.2,-0.5,2.3,9.6,0.9
Cc1ccc(C(C(=O)NC2CCCCC2)N(C(=O)c2csnn2)C2CCCC2)o1 (configuration not stated),-2.2,5.6,1.5,1.4,71.2*,-1.1
C[C@@H]1CN([C@H](C)CO)C(=O)c2c(c3ccccc3n2C)-c2ccccc2CO[C@H]1CN(C)S(=O)(=O)c1cccs1,.,-12.3,.,.,14.3[16.7 µM],.
C[C@@H]1CN([C@H](C)CO)C(=O)c2cccc(NS(=O)(=O)c3ccccc3)c2O[C@@H]1CN(C)C(=O)Nc1cccc2ccccc12,.,-5.4,.,.,-16.6[16.7 µM],.
CC(NC(=O)c1ccccc1NC(=O)CN1CCc2ccccc2C1)c1ccccc1 (configuration not stated),-1.2,-10.6,0.9,-2.8,69.0*,-0.1
C(=C\c1ccccc1)/CN1CCN(c2ncnc3c2oc2ccccc23)CC1,-0.7,81.3,-2.7,-2.8,77.7*,-2.2
COc1ccc(S(=O)(=O)Nc2ccc3c(c2)C(=O)N([C@H](C)CO)C[C@H](C)[C@H](CN(C)C(=O)CCCN(C)C)OCCCC[C@H](C)O3)cc1,.,13.3,.,.,-14.4[16.7 µM],.

# High-throughput results as filed in PubChem BioAssay.
